# Measured values: ChEMBL document CHEMBL4270599, “Synthesis of a 3'-C-ethynyl-β-d-ribofuranose purine nucleoside library: Discovery of C7-deazapurine analogs as potent antiproliferative nucleosides” (Eur J Med Chem, 2018)
# Key:
# L1210 = assay: Antiproliferative activity against mouse L1210 cells after 48 hrs by Coulter counter method; assay type: functional, cell-based; settings: L1210, 48 h
# How it was run: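 Cell count assay in 96-well microtiter plates; (5–7.5) × 10⁴ tumor cells per well plus test compound. Cells proliferated at 37 °C in humidified CO₂-controlled atmosphere, 48 h for murine leukemia L1210, 72 h for human lymphocytic CEM and cervix carcinoma HeLa. Counted by Coulter counter; IC₅₀ is the concentration that inhibits proliferation by 50%.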
# HL-60(TB) = assay: Cytotoxicity against human HL-60(TB) cells after 48 hrs by SRB assay; assay type: functional; settings: HL-60, 48 h
# HT-29 [1] = assay: Cytotoxicity against human HT-29 cells after 48 hrs by SRB assay; assay type: functional; settings: HT-29, 48 h
# SF-539 = assay: Cytotoxicity against human SF539 cells after 48 hrs by SRB assay; assay type: functional; settings: SF-539, 48 h
# IGROV-1 = assay: Cytotoxicity against human IGROV1 cells after 48 hrs by SRB assay; assay type: functional; settings: IGROV-1, 48 h
# ACHN [2] = assay: Cytotoxicity against human ACHN cells after 48 hrs by SRB assay; assay type: functional
# TK-10 = assay: Cytotoxicity against human TK10 cells after 48 hrs by SRB assay; assay type: functional; settings: TK-10, 48 h
# UO-31 = assay: Cytotoxicity against human UO31 cells after 48 hrs by SRB assay; assay type: functional; settings: UO-31, 48 h
# HOP-62 = assay: Growth inhibition of human HOP62 cells assessed as cell growth at 10^-8 M incubated for 48 hrs by sulforhodamine B assay relative to control; assay type: functional; settings: HOP-62, 48 h, read-out: Activity
# HCC 2998 = assay: Growth inhibition of human HCC2998 cells assessed as cell growth at 10^-8 M incubated for 48 hrs by sulforhodamine B assay relative to control; assay type: functional; settings: HCC 2998, 48 h, read-out: Activity
# SNB-75 = assay: Growth inhibition of human SNB75 cells assessed as cell growth at 10^-8 M incubated for 48 hrs by sulforhodamine B assay relative to control; assay type: functional; settings: SNB-75, 48 h, read-out: Activity
# LOX IMVI = assay: Growth inhibition of human LOXIMVI cells assessed as cell growth at 10^-8 M incubated for 48 hrs by sulforhodamine B assay relative to control; assay type: functional; settings: read-out: Activity
# UACC-257 = assay: Growth inhibition of human UACC257 cells assessed as cell growth at 10^-8 M incubated for 48 hrs by sulforhodamine B assay relative to control; assay type: functional; settings: UACC-257, 48 h, read-out: Activity
# OVCAR-5 = assay: Growth inhibition of human OVCAR5 cells assessed as cell growth at 10^-8 M incubated for 48 hrs by sulforhodamine B assay relative to control; assay type: functional; settings: OVCAR-5, 48 h, read-out: Activity
# KM12 [3] = assay: Growth inhibition of human KM12 cells assessed as cell growth at 10^-7 M incubated for 48 hrs by sulforhodamine B assay relative to control; assay type: functional; settings: KM12, 48 h, read-out: Activity
# SK-MEL-28 = assay: Growth inhibition of human SK-MEL-28 cells assessed as cell growth at 10^-7 M incubated for 48 hrs by sulforhodamine B assay relative to control; assay type: functional; settings: SK-MEL-28, 48 h, read-out: Activity
# SN12C = assay: Growth inhibition of human SN12C cells assessed as cell growth at 10^-7 M incubated for 48 hrs by sulforhodamine B assay relative to control; assay type: functional; settings: read-out: Activity
# HT-29 [4] = assay: Growth inhibition of human HT-29 cells assessed as cell growth at 10^-6 M incubated for 48 hrs by sulforhodamine B assay relative to control; assay type: functional; settings: HT-29, 48 h, read-out: Activity
# SW-620 = assay: Growth inhibition of human SW620 cells assessed as cell growth at 10^-6 M incubated for 48 hrs by sulforhodamine B assay relative to control; assay type: functional; settings: SW-620, 48 h, read-out: Activity
# A498 = assay: Growth inhibition of human A498 cells assessed as cell growth at 10^-6 M incubated for 48 hrs by sulforhodamine B assay relative to control; assay type: functional; settings: A498, 48 h, read-out: Activity
# NCI-H23 = assay: Growth inhibition of human NCI-H23 cells assessed as cell growth at 10^-5 M incubated for 48 hrs by sulforhodamine B assay relative to control; assay type: functional; settings: NCI-H23, 48 h, read-out: Activity
# KM12 [5] = assay: Growth inhibition of human KM12 cells assessed as cell growth at 10^-5 M incubated for 48 hrs by sulforhodamine B assay relative to control; assay type: functional; settings: KM12, 48 h, read-out: Activity
# U-251 = assay: Growth inhibition of human U251 cells assessed as cell growth at 10^-5 M incubated for 48 hrs by sulforhodamine B assay relative to control; assay type: functional; settings: U-251, 48 h, read-out: Activity
# SR = assay: Growth inhibition of human SR cells assessed as cell growth at 10^-4 M incubated for 48 hrs by sulforhodamine B assay relative to control; assay type: functional; settings: read-out: Activity
# NCI-H226 = assay: Growth inhibition of human NCI-H226 cells assessed as cell growth at 10^-4 M incubated for 48 hrs by sulforhodamine B assay relative to control; assay type: functional; settings: NCI-H226, 48 h, read-out: Activity
# NCI/ADR-RES = assay: Growth inhibition of human NCI/ADR-RES cells assessed as cell growth at 10^-4 M incubated for 48 hrs by sulforhodamine B assay relative to control; assay type: functional; settings: read-out: Activity
# ACHN [6] = assay: Growth inhibition of human ACHN cells assessed as cell growth at 10^-4 M incubated for 48 hrs by sulforhodamine B assay relative to control; assay type: functional; settings: read-out: Activity
# DU-145 = assay: Growth inhibition of human DU145 cells assessed as cell growth at 10^-4 M incubated for 48 hrs by sulforhodamine B assay relative to control; assay type: functional; settings: DU-145, 48 h, read-out: Activity
# MCF7 = assay: Growth inhibition of human MCF7 cells assessed as cell growth at 10^-4 M incubated for 48 hrs by sulforhodamine B assay relative to control; assay type: functional; settings: MCF7, 48 h, read-out: Activity
# UACC-62 = assay: Growth inhibition of human UACC62 cells assessed as cell growth at 10^-7 M incubated for 48 hrs by sulforhodamine B assay relative to control; assay type: functional; settings: UACC-62, 48 h, read-out: Activity
# [7] = read-out: pLC50 (the source's name) (converted)
# [8] = read-out: LC50 (the source's name)
smiles,measurement,setting,value
C#C[C@@]1(O)[C@@H](CO)O[C@@H](n2cc(F)c3c(N)ncnc32)[C@@H]1O,IC50,L1210,35 nM
same,TGI,HL-60(TB); read-out: TGI,3.53 µM
same,GI50,HL-60(TB); read-out: pGI50 (converted),437 nM
same,CC50,HL-60(TB); [7],> 100 µM
same,TGI,HL-60(TB); read-out: pTGI (converted),3.55 µM
same,TGI,HT-29 [1]; read-out: TGI,> 100 µM
same,GI50,HT-29 [1]; read-out: pGI50 (converted),209 nM
same,CC50,HT-29 [1]; [7],> 100 µM
same,TGI,HT-29 [1]; read-out: pTGI (converted),> 100 µM
same,CC50,SF-539; [8],> 100 µM
same,TGI,SF-539; read-out: TGI,5.29 µM
same,GI50,SF-539; read-out: pGI50 (converted),1320 nM
same,TGI,SF-539; read-out: pTGI (converted),5.25 µM
same,CC50,IGROV-1; [8],> 100 µM
same,TGI,IGROV-1; read-out: TGI,1420 nM
same,GI50,IGROV-1; read-out: pGI50 (converted),324 nM
same,TGI,IGROV-1; read-out: pTGI (converted),1410 nM
same,GI50,ACHN [2],240 nM
same,CC50,ACHN [2]; [8],> 100 µM
same,TGI,ACHN [2]; read-out: TGI,> 100 µM
same,TGI,ACHN [2]; read-out: pTGI (converted),> 100 µM
same,CC50,TK-10; [8],> 100 µM
same,TGI,TK-10; read-out: TGI,6.56 µM
same,GI50,TK-10; read-out: pGI50 (converted),741 nM
same,TGI,TK-10; read-out: pTGI (converted),6.61 µM
same,TGI,UO-31; read-out: TGI,2480 nM
same,GI50,UO-31; read-out: pGI50 (converted),468 nM
same,CC50,UO-31; [7],> 100 µM
same,TGI,UO-31; read-out: pTGI (converted),2510 nM
same,growth at 0.01 µM,HOP-62,90%
same,growth at 0.01 µM,HCC 2998,98%
same,growth at 0.01 µM,SNB-75,92%
same,growth at 0.01 µM,LOX IMVI,96%
same,growth at 0.01 µM,UACC-257,91%
same,growth at 0.01 µM,OVCAR-5,96%
same,growth at 0.1 µM,KM12 [3],85%
same,growth at 0.1 µM,SK-MEL-28,95%
same,growth at 0.1 µM,SN12C,80%
same,growth at 1 µM,HT-29 [4],11%
same,growth at 1 µM,SW-620,4%
same,growth at 1 µM,A498,43%
same,growth at 10 µM,NCI-H23,-4%
same,growth at 10 µM,KM12 [5],7%
same,growth at 10 µM,U-251,1%
same,growth at 100 µM,SR,3%
same,growth at 100 µM,NCI-H226,-45%
same,growth at 100 µM,NCI/ADR-RES,-6%
same,growth at 100 µM,ACHN [6],2%
same,growth at 100 µM,DU-145,-4%
same,growth at 100 µM,MCF7,-21%
same,growth at 0.1 µM,UACC-62,91%
